Results published in ChEMBL document CHEMBL1933017, “Synthesis and biological evaluation of some thiazolidinones as antimicrobial agents” (2012).
Values after ≈ are worked out from the molar mass of the structure shown.

How the values were obtained:
Proteus vulgaris [1] = assay: Antibacterial activity against Proteus vulgaris at 100 ug/disc after 24 hrs by disc diffusion method; assay type: functional; settings: read-out: DIZ
Outline: (§1)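 Paper disc diffusion on autoclaved Mueller-Hinton agar poured 5 mm deep. Agar was swab-inoculated with 10⁵ CFU/mL suspension (0.5 McFarland). Discs 6.25 mm across were soaked in compound solution in DMSO (3.12–100 µg/mL) and plates incubated 24 h at (37 ± 1) °C. Read-out was inhibition zone (mm). DMSO control disc; ciprofloxacin or ketoconazole reference, 100 µg/disc. Mean of three independent experiments.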

Shigella flexneri [2] = assay: Antibacterial activity against Shigella flexneri at 100 ug/disc after 24 hrs by disc diffusion method; assay type: functional; settings: read-out: DIZ; outline: as §1
Staphylococcus aureus [3] = assay: Antibacterial activity against Staphylococcus aureus after 24 hrs by agar streak dilution method; assay type: functional
Outline: (§2)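 MIC by agar streak dilution. Graded amounts of DMSO stock (100 μg/mL) were mixed into molten sterile nutrient agar and poured 4–5 mm deep. Serial concentrations spanned 3.12–100 µg/mL. Plates were inoculated with about 10⁵ CFU/mL of bacterial suspension and incubated at (37 ± 1) °C for 24 h. Each value is the mean of three independent experiments.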

Bacillus cereus [4] = assay: Antibacterial activity against Bacillus cereus after 24 hrs by agar streak dilution method; assay type: functional; outline: as §2
Escherichia coli [5] = assay: Antibacterial activity against Escherichia coli after 24 hrs by agar streak dilution method; assay type: functional; outline: as §2
Pseudomonas aeruginosa [6] = assay: Antibacterial activity against Pseudomonas aeruginosa […] after 24 hrs by agar streak dilution method; assay type: functional
Klebsiella pneumoniae [7] = assay: Antibacterial activity against Klebsiella pneumoniae […] after 24 hrs by agar streak dilution method; assay type: functional
Salmonella typhi [8] = assay: Antibacterial activity against Salmonella Typhi after 24 hrs by agar streak dilution method; assay type: functional, Salmonella enterica subsp. enterica serovar Typhi; settings: Salmonella enterica
Outline: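 Agar streak dilution: DMSO stock (100 µg/mL) graded into molten sterile nutrient agar, poured 4–5 mm deep and solidified. Plates carry serial dilutions spanning 3.12–100 µg/mL. Applied ~10⁵ CFU/mL suspension, then incubated 24 h at (37 ± 1) °C. MIC read as the lowest inhibitory concentration; each value is the mean of three independent experiments.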

Proteus vulgaris [9] = assay: Antibacterial activity against Proteus vulgaris after 24 hrs by agar streak dilution method; assay type: functional; outline: as §2
Shigella flexneri [10] = assay: Antibacterial activity against Shigella flexneri after 24 hrs by agar streak dilution method; assay type: functional; outline: as §2
Aspergillus niger [11] = assay: Antifungal activity against Aspergillus niger after 48 hrs by agar streak dilution method; assay type: functional
Outline: (§3)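 Fungal MIC by agar streak dilution on Sabouraud dextrose agar, poured 4–5 mm deep. Compound from a DMSO stock (100 μg/mL) was incorporated at serial concentrations of 3.12–100 µg/mL. Plates were inoculated with about 10⁵ CFU/mL of suspension and incubated at (37 ± 1) °C for 48 h. Each value is the mean of three independent experiments.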

Aspergillus fumigatus [12] = assay: Antifungal activity against Aspergillus fumigatus after 48 hrs by agar streak dilution method; assay type: functional; outline: as §3
Aspergillus clavatus [13] = assay: Antifungal activity against Aspergillus clavatus after 48 hrs by agar streak dilution method; assay type: functional; outline: as §3
Candida albicans [14] = assay: Antifungal activity against Candida albicans after 48 hrs by agar streak dilution method; assay type: functional; outline: as §3
Aspergillus niger [15] = assay: Antifungal activity against Aspergillus niger at 100 ug/disc after 24 hrs by disc diffusion method; assay type: functional; settings: read-out: DIZ; outline: as §1
Aspergillus fumigatus [16] = assay: Antifungal activity against Aspergillus fumigatus at 100 ug/disc after 24 hrs by disc diffusion method; assay type: functional; settings: read-out: DIZ; outline: as §1
Aspergillus clavatus [17] = assay: Antifungal activity against Aspergillus clavatus at 100 ug/disc after 24 hrs by disc diffusion method; assay type: functional; settings: read-out: DIZ; outline: as §1
Candida albicans [18] = assay: Antifungal activity against Candida albicans at 100 ug/disc after 24 hrs by disc diffusion method; assay type: functional; settings: read-out: DIZ; outline: as §1
Staphylococcus aureus [19] = assay: Antibacterial activity against Staphylococcus aureus at 100 ug/disc after 24 hrs by disc diffusion method; assay type: functional; settings: read-out: DIZ; outline: as §1
Bacillus cereus [20] = assay: Antibacterial activity against Bacillus cereus at 100 ug/disc after 24 hrs by disc diffusion method; assay type: functional; settings: read-out: DIZ; outline: as §1
Escherichia coli [21] = assay: Antibacterial activity against Escherichia coli at 100 ug/disc after 24 hrs by disc diffusion method; assay type: functional; settings: read-out: DIZ; outline: as §1
Pseudomonas aeruginosa [22] = assay: Antibacterial activity against Pseudomonas aeruginosa at 100 ug/disc after 24 hrs by disc diffusion method; assay type: functional; settings: read-out: DIZ; outline: as §1
Klebsiella pneumoniae [23] = assay: Antibacterial activity against Klebsiella pneumoniae at 100 ug/disc after 24 hrs by disc diffusion method; assay type: functional; settings: read-out: DIZ; outline: as §1
Salmonella typhi [24] = assay: Antibacterial activity against Salmonella Typhi at 100 ug/disc after 24 hrs by disc diffusion method; assay type: functional, Salmonella enterica subsp. enterica serovar Typhi; settings: Salmonella enterica, read-out: DIZ
Outline: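 Paper disc diffusion on Mueller-Hinton agar poured 5 mm deep; 10⁵ CFU/mL suspension (0.5 McFarland) swabbed over surface. 6.25 mm filter paper discs soaked in compound in DMSO, incubated 24 h at (37 ± 1) °C; inhibition zone diameter in mm. DMSO disc as blank; ciprofloxacin 100 µg/disc as reference. Mean of three independent experiments.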

SMILES | zone of inhibition at 100 µg/disc (Proteus vulgaris [1]) [mm] | zone of inhibition at 100 µg/disc (Shigella flexneri [2]) [mm] | MIC (Staphylococcus aureus [3]) [µg/mL] | MIC (Bacillus cereus [4]) [µg/mL] | MIC (Escherichia coli [5]) [µg/mL] | MIC (Pseudomonas aeruginosa [6]) [µg/mL] | MIC (Klebsiella pneumoniae [7]) [µg/mL] | MIC (Salmonella typhi [8]) [µg/mL] | MIC (Proteus vulgaris [9]) [µg/mL] | MIC (Shigella flexneri [10]) [µg/mL] | MIC (Aspergillus niger [11]) [µg/mL] | MIC (Aspergillus fumigatus [12]) [µg/mL] | MIC (Aspergillus clavatus [13]) [µg/mL] | MIC (Candida albicans [14]) [µg/mL] | zone of inhibition at 100 µg/disc (Aspergillus niger [15]) [mm] | zone of inhibition at 100 µg/disc (Aspergillus fumigatus [16]) [mm] | zone of inhibition at 100 µg/disc (Aspergillus clavatus [17]) [mm] | zone of inhibition at 100 µg/disc (Candida albicans [18]) [mm] | zone of inhibition at 100 µg/disc (Staphylococcus aureus [19]) [mm] | zone of inhibition at 100 µg/disc (Bacillus cereus [20]) [mm] | also measured
CCN1CCN(CC2SC(c3ccccc3Br)N(c3ccc(Nc4nc(Oc5cc(=O)n(C)c6ccccc56)nc(N(C)C)n4)cc3)C2=O)CC1 (centres undefined) | 15 | 11 | 100 (≈ 130 µM) | 100 (≈ 130 µM) | 100 (≈ 130 µM) | 100 (≈ 130 µM) | 100 (≈ 130 µM) | 100 (≈ 130 µM) | 100 (≈ 130 µM) | 100 (≈ 130 µM) | 100 (≈ 130 µM) | 100 (≈ 130 µM) | 100 (≈ 130 µM) | 100 (≈ 130 µM) | < 10 | < 10 | 13 | < 10 | < 10 | 13 | zone of inhibition at 100 µg/disc (Escherichia coli [21]): < 10 mm; zone of inhibition at 100 µg/disc (Pseudomonas aeruginosa [22]): 14 mm; zone of inhibition at 100 µg/disc (Klebsiella pneumoniae [23]): 12 mm; zone of inhibition at 100 µg/disc (Salmonella typhi [24]): 12 mm
CCN1CCN(CC2SC(c3ccc(F)cc3)N(c3ccc(Nc4nc(Oc5cc(=O)n(C)c6ccccc56)nc(N(C)C)n4)cc3)C2=O)CC1 (centres undefined) | 22 | 19 | 6.25 (≈ 8.8 µM) | 6.25 (≈ 8.8 µM) | 6.25 (≈ 8.8 µM) | 12.5 (≈ 17.6 µM) | 25 (≈ 35.2 µM) | 6.25 (≈ 8.8 µM) | 25 (≈ 35.2 µM) | 25 (≈ 35.2 µM) | 12.5 (≈ 17.6 µM) | 12.5 (≈ 17.6 µM) | 25 (≈ 35.2 µM) | 25 (≈ 35.2 µM) | 26 | 28 | 25 | 25 | 27 | 28 | zone of inhibition at 100 µg/disc (Escherichia coli [21]): 28 mm; zone of inhibition at 100 µg/disc (Pseudomonas aeruginosa [22]): 25 mm; zone of inhibition at 100 µg/disc (Klebsiella pneumoniae [23]): 25 mm; zone of inhibition at 100 µg/disc (Salmonella typhi [24]): 27 mm
CCN1CCN(CC2SC(c3ccc(Cl)cc3Cl)N(c3ccc(Nc4nc(Oc5cc(=O)n(C)c6ccccc56)nc(N(C)C)n4)cc3)C2=O)CC1 (centres undefined) | 20 | 26 | 6.25 (≈ 8.22 µM) | 12.5 (≈ 16.4 µM) | 12.5 (≈ 16.4 µM) | 25 (≈ 32.9 µM) | 25 (≈ 32.9 µM) | 50 (≈ 65.7 µM) | 12.5 (≈ 16.4 µM) | 6.25 (≈ 8.22 µM) | 6.25 (≈ 8.22 µM) | 25 (≈ 32.9 µM) | 12.5 (≈ 16.4 µM) | 12.5 (≈ 16.4 µM) | 28 | 17 | 25 | 28 | 25 | 19 | zone of inhibition at 100 µg/disc (Escherichia coli [21]): 24 mm; zone of inhibition at 100 µg/disc (Pseudomonas aeruginosa [22]): 21 mm; zone of inhibition at 100 µg/disc (Klebsiella pneumoniae [23]): 23 mm; zone of inhibition at 100 µg/disc (Salmonella typhi [24]): 15 mm
CCN1CCN(CC2SC(c3ccccc3[N+](=O)[O-])N(c3ccc(Nc4nc(Oc5cc(=O)n(C)c6ccccc56)nc(N(C)C)n4)cc3)C2=O)CC1 (centres undefined) | 17 | 14 | 100 (≈ 136 µM) | 50 (≈ 67.9 µM) | 100 (≈ 136 µM) | 100 (≈ 136 µM) | 100 (≈ 136 µM) | 100 (≈ 136 µM) | 100 (≈ 136 µM) | 100 (≈ 136 µM) | 100 (≈ 136 µM) | 100 (≈ 136 µM) | 100 (≈ 136 µM) | 100 (≈ 136 µM) | < 10 | 13 | 15 | 19 | 13 | 17 | zone of inhibition at 100 µg/disc (Escherichia coli [21]): 14 mm; zone of inhibition at 100 µg/disc (Pseudomonas aeruginosa [22]): 16 mm; zone of inhibition at 100 µg/disc (Klebsiella pneumoniae [23]): 15 mm; zone of inhibition at 100 µg/disc (Salmonella typhi [24]): 15 mm
CCN1CCN(CC2SC(c3cccc(O)c3O)N(c3ccc(Nc4nc(Oc5cc(=O)n(C)c6ccccc56)nc(N(C)C)n4)cc3)C2=O)CC1 (centres undefined) | 13 | < 10 | 100 (≈ 138 µM) | 100 (≈ 138 µM) | 100 (≈ 138 µM) | 100 (≈ 138 µM) | 100 (≈ 138 µM) | 100 (≈ 138 µM) | 100 (≈ 138 µM) | 100 (≈ 138 µM) | 100 (≈ 138 µM) | 100 (≈ 138 µM) | 100 (≈ 138 µM) | 100 (≈ 138 µM) | < 10 | 13 | 12 | < 10 | < 10 | 12 | zone of inhibition at 100 µg/disc (Escherichia coli [21]): < 10 mm; zone of inhibition at 100 µg/disc (Pseudomonas aeruginosa [22]): 11 mm; zone of inhibition at 100 µg/disc (Klebsiella pneumoniae [23]): 16 mm; zone of inhibition at 100 µg/disc (Salmonella typhi [24]): 14 mm
CCN1CCN(CC2SC(c3ccc(C(=O)O)cc3)N(c3ccc(Nc4nc(Oc5cc(=O)n(C)c6ccccc56)nc(N(C)C)n4)cc3)C2=O)CC1 (centres undefined) | 25 | 27 | 25 (≈ 34 µM) | 12.5 (≈ 17 µM) | 6.25 (≈ 8.49 µM) | 25 (≈ 34 µM) | 12.5 (≈ 17 µM) | 50 (≈ 67.9 µM) | 12.5 (≈ 17 µM) | 6.25 (≈ 8.49 µM) | 25 (≈ 34 µM) | 50 (≈ 67.9 µM) | 50 (≈ 67.9 µM) | 100 (≈ 136 µM) | 27 | 20 | 23 | 25 | 26 | 23 | zone of inhibition at 100 µg/disc (Escherichia coli [21]): 27 mm; zone of inhibition at 100 µg/disc (Pseudomonas aeruginosa [22]): 22 mm; zone of inhibition at 100 µg/disc (Klebsiella pneumoniae [23]): 26 mm; zone of inhibition at 100 µg/disc (Salmonella typhi [24]): 22 mm
